Assay results reported in ChEMBL document CHEMBL3098105, “7,7'-Diazaindirubin--a small molecule inhibitor of casein kinase 2 in vitro and in cells” (Bioorg Med Chem, 2014).
Activity calls are given as the source filed them. No cut-off for these calls is given here.

How the values were obtained:
[1] = target: Proto-oncogene tyrosine-protein kinase receptor Ret (Homo sapiens) (UniProt P07949); assay: Inhibition of human Ret assessed as residual activity at 1 uM relative to control
[2] = target: Epidermal growth factor receptor (Homo sapiens) (UniProt P00533); assay: Inhibition of EGF-R (unknown origin) assessed as residual activity at 1 uM relative to control
UACC-62 = assay: Antiproliferative activity against human UACC62 cells after 3 days by sulforhodamine B assay; format: functional; settings: UACC-62, 72 h
[3] = target: Serine/threonine-protein kinase B-raf (Homo sapiens) (UniProt P15056); assay: Inhibition of wild type B-RAF (unknown origin) assessed as residual activity at 10 uM relative to control
[4] = target: Mitogen-activated protein kinase 12 (Homo sapiens) (UniProt P53778); assay: Inhibition of human SAPK3 assessed as residual activity at 1 uM relative to control
M14 = assay: Antiproliferative activity against human M14 cells after 3 days by sulforhodamine B assay; format: functional; settings: M14, 72 h
How it was run: (§1)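 Tested in the NCI 60 cell line panel. GI50 is the concentration giving 50% inhibition of cell growth, and values are the mean of two series of tests.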

[5] = target: Aurora kinase C (Homo sapiens) (UniProt Q9UQB9); assay: Inhibition of Aurora-C (unknown origin) assessed as residual activity at 10 uM relative to control
[6] = target: Tyrosine-protein kinase receptor UFO (Homo sapiens) (UniProt P30530); assay: Inhibition of human Axl assessed as residual activity at 1 uM relative to control
SK-MEL-2 = assay: Antiproliferative activity against human SK-MEL-2 cells after 3 days by sulforhodamine B assay; format: functional; settings: SK-MEL-2, 72 h; how it was run: as §1
[7] = target: cGMP-dependent protein kinase 1 (Homo sapiens) (UniProt Q13976); assay: Inhibition of human PKG1alpha assessed as residual activity at 1 uM relative to control
[8] = target: Tyrosine-protein kinase Fgr (Homo sapiens) (UniProt P09769); assay: Inhibition of FGR (unknown origin) assessed as residual activity at 1 uM relative to control
MCF7 [9] = assay: Cell cycle arrest in human MCF7 cells assessed as accumulation at sub-G1 phase at 0.25 uM after 24 hrs using propidium iodide staining by FACS analysis (reference value: 0.17%); format: functional
[10] = target: Mitogen-activated protein kinase kinase kinase 5 (Homo sapiens) (UniProt Q99683); assay: Inhibition of human ASK1 assessed as residual activity at 1 uM relative to control
[11] = target: Cyclin-dependent kinase 2/cyclin E1 (Homo sapiens) (UniProt P24864+P24941); assay: Inhibition of CDK2/CycE (unknown origin) assessed as residual activity at 10 uM relative to control; format: protein-complex assay
[12] = target: Interleukin-1 receptor-associated kinase 4 (Homo sapiens) (UniProt Q9NWZ3); assay: Inhibition of human IRAK4 assessed as residual activity at 1 uM relative to control
[13] = target: Ephrin type-A receptor 3 (Homo sapiens) (UniProt P29320); assay: Inhibition of human EphA3 assessed as residual activity at 1 uM relative to control
[14] = target: cGMP-dependent protein kinase 1 (Homo sapiens) (UniProt Q13976); assay: Inhibition of human PKG1beta assessed as residual activity at 1 uM relative to control
[15] = target: Rho-associated protein kinase 1 (Homo sapiens) (UniProt Q13464); assay: Inhibition of human ROCK-1 assessed as residual activity at 1 uM relative to control
[16] = target: Tyrosine-protein kinase HCK (Homo sapiens) (UniProt P08631); assay: Inhibition of human Hck assessed as residual activity at 1 uM relative to control
MCF7 [17] = assay: Cell cycle arrest in human MCF7 cells assessed as accumulation at S phase at 1 uM after 24 hrs using propidium iodide staining by FACS analysis (reference value: 18.59%); format: functional
[18] = target: Serine/threonine-protein kinase 4 (Homo sapiens) (UniProt Q13043); assay: Inhibition of human MST1 assessed as residual activity at 1 uM relative to control
MCF7 [19] = assay: Cell cycle arrest in human MCF7 cells assessed as accumulation at G1 phase at 0.5 uM after 24 hrs using propidium iodide staining by FACS analysis (reference value: 57.74%); format: functional
[20] = Antiproliferative activity against human SF539 cells after 3 days by sulforhodamine B assay; format: functional; settings: SF-539, 72 h; how it was run: as §1
[21] = target: Death-associated protein kinase 2 (Homo sapiens) (UniProt Q9UIK4); assay: Inhibition of human DAPK2 assessed as residual activity at 1 uM relative to control
[22] = target: Focal adhesion kinase 1 (Homo sapiens) (UniProt Q05397); assay: Inhibition of human FAK assessed as residual activity at 1 uM relative to control
[23] = target: Serine/threonine-protein kinase STK11 (Homo sapiens) (UniProt Q15831); assay: Inhibition of human LKB1 assessed as residual activity at 1 uM relative to control
[24] = target: Serine/threonine-protein kinase TAO2 (Homo sapiens) (UniProt Q9UL54); assay: Inhibition of human TAO2 assessed as residual activity at 1 uM relative to control
NCI-H322M = assay: Antiproliferative activity against human NCI-H322M cells after 3 days by sulforhodamine B assay; format: functional; settings: 72 h; how it was run: as §1
[25] = target: cAMP-dependent protein kinase catalytic subunit PRKX (Homo sapiens) (UniProt P51817); assay: Inhibition of human PrKX assessed as residual activity at 1 uM relative to control
MCF7 [26] = assay: Induction of apoptosis in human MCF7 cells assessed as PARP cleavage at 1 uM after 24 hrs by Western blot analysis; format: functional, cell-based
How it was run: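 Cells were lysed in urea lysis buffer (6 M urea, NaF, Na3VO4, protease inhibitors). 20–40 µg protein was run on 10% SDS-PAGE and detected by ECL. Primary antibodies (pAkt S473, PARP, β-actin loading control) were used at 1:1000 overnight at 4 °C. DMSO was the vehicle control. For the pAkt blots, cells were treated for 2 h with Ly294002 as positive control.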

[27] = target: Ribosomal protein S6 kinase alpha-4 (Homo sapiens) (UniProt O75676); assay: Inhibition of human MSK2 assessed as residual activity at 1 uM relative to control
[28] = target: Protein kinase C delta type (Homo sapiens) (UniProt Q05655); assay: Inhibition of human PKCdelta assessed as residual activity at 1 uM relative to control
[29] = target: Maternal embryonic leucine zipper kinase (Homo sapiens) (UniProt Q14680); assay: Inhibition of human MELK assessed as residual activity at 1 uM relative to control
[30] = target: Serine/threonine-protein kinase ULK3 (Homo sapiens) (UniProt Q6PHR2); assay: Inhibition of human ULK3 assessed as residual activity at 1 uM relative to control
[31] = target: Tyrosine-protein kinase JAK2 (Homo sapiens) (UniProt O60674); assay: Inhibition of human JAK2 assessed as residual activity at 1 uM relative to control
[32] = target: Serine/threonine-protein kinase MRCK beta (Homo sapiens) (UniProt Q9Y5S2); assay: Inhibition of human MRCKbeta assessed as residual activity at 1 uM relative to control

cGMP-dependent protein kinase 1 (Homo sapiens), sequence (Q13976 whole entry): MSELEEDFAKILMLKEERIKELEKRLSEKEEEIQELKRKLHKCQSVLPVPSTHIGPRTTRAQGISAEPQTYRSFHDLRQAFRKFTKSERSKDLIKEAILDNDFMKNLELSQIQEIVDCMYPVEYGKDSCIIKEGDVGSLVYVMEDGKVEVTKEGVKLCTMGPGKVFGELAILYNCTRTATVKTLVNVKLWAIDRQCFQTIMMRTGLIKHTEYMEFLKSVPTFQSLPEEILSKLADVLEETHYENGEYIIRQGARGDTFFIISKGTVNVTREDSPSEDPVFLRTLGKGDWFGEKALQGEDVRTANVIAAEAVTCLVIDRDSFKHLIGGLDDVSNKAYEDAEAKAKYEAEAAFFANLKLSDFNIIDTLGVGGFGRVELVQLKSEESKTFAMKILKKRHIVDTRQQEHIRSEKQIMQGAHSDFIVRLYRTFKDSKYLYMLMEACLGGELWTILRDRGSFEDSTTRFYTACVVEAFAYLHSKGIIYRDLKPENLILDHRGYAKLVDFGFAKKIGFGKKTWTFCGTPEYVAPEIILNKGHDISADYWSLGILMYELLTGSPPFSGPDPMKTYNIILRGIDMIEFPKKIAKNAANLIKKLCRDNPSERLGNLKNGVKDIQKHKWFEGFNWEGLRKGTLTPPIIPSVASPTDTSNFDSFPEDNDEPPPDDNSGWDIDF
Protein kinase C delta type (Homo sapiens), sequence (Q05655 whole entry, looked up): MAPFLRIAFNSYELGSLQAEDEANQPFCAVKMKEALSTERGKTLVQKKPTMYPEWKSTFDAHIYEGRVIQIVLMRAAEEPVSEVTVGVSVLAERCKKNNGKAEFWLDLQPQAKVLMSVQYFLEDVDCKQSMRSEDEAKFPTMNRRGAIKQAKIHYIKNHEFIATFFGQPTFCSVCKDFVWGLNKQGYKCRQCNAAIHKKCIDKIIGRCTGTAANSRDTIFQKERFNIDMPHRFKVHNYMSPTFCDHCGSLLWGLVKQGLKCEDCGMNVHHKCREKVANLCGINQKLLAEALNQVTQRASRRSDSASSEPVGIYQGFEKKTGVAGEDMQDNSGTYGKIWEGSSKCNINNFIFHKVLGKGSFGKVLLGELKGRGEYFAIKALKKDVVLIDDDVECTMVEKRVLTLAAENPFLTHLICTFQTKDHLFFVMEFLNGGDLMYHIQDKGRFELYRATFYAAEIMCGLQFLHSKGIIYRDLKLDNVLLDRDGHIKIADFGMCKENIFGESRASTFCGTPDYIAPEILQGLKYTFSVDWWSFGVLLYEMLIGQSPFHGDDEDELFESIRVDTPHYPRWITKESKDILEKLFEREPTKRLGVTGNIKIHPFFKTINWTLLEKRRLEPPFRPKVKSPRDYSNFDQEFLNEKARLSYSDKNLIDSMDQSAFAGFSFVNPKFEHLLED
Tyrosine-protein kinase Fgr (Homo sapiens), sequence (P09769 2-529 limits assumed): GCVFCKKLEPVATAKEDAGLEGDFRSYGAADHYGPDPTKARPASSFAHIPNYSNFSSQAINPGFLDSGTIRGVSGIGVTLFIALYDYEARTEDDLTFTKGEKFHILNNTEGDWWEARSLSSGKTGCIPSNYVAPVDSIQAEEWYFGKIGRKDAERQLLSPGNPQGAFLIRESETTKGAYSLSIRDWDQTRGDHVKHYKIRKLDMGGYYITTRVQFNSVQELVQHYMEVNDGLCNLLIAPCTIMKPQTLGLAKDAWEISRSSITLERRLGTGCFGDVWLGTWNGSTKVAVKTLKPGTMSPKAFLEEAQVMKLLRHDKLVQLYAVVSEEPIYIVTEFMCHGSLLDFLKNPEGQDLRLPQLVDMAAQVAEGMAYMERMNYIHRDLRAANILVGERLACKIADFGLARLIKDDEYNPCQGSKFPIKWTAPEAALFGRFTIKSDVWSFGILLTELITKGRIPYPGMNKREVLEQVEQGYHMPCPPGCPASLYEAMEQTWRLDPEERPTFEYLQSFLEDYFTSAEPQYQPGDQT
Ribosomal protein S6 kinase alpha-4 (Homo sapiens), sequence (O75676 whole entry, looked up): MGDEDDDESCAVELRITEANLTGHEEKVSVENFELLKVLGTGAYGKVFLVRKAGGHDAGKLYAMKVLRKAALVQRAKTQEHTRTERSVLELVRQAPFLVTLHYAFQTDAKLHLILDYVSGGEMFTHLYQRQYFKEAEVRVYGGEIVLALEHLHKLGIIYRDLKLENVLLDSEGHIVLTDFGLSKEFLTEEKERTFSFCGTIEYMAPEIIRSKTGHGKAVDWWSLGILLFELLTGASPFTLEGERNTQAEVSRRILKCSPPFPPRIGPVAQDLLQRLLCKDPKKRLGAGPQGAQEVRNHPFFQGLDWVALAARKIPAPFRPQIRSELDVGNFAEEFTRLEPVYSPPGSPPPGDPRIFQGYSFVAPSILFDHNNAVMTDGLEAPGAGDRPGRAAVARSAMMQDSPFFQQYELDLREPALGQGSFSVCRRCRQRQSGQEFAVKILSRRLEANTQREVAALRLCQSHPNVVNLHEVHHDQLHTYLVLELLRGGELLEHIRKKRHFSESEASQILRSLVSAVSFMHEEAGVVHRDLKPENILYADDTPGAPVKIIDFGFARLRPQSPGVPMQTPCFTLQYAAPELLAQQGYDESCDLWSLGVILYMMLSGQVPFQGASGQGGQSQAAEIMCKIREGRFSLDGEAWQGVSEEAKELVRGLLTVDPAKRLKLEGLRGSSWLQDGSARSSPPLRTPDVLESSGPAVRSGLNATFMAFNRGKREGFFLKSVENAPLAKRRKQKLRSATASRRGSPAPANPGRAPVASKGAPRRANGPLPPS
Mitogen-activated protein kinase kinase kinase 5 (Homo sapiens), sequence (Q99683 whole entry): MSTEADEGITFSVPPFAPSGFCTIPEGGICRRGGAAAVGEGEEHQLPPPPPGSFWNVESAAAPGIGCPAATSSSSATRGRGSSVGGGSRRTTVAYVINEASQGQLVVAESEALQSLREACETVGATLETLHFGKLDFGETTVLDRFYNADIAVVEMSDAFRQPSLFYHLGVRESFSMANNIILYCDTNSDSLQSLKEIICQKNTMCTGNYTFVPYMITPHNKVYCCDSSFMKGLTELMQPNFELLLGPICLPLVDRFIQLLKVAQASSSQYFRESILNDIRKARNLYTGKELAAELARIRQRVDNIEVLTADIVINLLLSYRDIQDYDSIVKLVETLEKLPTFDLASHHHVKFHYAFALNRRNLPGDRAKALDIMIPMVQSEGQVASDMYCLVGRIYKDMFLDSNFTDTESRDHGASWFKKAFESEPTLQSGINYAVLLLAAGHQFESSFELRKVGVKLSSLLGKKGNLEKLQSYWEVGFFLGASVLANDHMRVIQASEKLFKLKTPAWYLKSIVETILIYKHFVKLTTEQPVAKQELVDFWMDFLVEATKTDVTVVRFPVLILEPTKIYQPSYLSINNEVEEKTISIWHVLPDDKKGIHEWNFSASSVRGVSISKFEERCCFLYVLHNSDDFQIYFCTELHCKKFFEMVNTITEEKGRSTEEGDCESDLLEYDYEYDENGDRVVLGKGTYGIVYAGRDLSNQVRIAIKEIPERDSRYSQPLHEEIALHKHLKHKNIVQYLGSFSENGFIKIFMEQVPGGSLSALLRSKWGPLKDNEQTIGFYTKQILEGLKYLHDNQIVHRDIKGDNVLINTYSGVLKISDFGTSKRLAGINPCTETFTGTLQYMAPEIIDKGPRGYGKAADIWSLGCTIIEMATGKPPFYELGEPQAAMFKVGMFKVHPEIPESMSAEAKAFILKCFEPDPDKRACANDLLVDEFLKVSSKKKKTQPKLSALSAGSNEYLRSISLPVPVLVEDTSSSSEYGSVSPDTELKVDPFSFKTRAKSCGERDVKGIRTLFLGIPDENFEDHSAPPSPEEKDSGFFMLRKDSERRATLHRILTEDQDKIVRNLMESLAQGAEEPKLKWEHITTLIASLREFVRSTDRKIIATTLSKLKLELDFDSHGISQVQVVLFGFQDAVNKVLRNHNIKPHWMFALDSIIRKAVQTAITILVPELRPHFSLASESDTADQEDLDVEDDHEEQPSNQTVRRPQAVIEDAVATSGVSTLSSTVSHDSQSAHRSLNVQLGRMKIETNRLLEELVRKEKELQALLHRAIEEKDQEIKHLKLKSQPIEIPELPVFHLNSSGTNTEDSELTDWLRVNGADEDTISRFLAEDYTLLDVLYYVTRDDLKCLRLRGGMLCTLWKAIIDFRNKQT
Ephrin type-A receptor 3 (Homo sapiens), sequence (P29320 whole entry): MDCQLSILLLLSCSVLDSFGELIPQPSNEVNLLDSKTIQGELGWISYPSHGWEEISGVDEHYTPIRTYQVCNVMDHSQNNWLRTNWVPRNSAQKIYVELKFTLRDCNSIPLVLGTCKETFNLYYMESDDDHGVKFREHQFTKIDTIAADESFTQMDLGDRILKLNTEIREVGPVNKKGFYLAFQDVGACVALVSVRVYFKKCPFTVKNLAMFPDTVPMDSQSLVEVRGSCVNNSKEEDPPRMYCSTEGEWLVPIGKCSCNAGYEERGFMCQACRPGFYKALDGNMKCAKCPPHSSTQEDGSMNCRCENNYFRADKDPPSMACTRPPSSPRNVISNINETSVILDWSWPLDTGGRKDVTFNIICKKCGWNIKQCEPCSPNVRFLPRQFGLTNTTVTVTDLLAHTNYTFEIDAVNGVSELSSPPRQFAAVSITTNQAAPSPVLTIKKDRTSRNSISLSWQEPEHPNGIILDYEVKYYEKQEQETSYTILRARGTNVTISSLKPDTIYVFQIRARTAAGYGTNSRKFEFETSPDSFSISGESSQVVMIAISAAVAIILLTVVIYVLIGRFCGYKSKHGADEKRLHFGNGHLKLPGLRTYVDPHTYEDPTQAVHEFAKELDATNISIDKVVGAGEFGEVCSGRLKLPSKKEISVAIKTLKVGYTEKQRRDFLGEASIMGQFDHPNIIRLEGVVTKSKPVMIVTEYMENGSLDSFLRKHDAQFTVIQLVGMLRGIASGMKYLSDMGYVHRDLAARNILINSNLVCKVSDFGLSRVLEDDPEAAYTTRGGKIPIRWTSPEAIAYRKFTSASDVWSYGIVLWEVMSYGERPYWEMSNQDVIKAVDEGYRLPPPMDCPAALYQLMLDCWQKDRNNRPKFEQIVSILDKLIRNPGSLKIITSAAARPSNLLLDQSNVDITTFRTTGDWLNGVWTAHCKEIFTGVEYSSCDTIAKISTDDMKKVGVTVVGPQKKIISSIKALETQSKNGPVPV

Compound `O=C1Nc2ncccc2/C1=C1/Nc2ncccc2C1=O` has an Activity [1] of 107%, an Activity [2] of 89% and a GI50 (UACC-62) of 432 nM. It also gave an Activity [3] of 94%, an Activity [4] of 101% and a GI50 (M14) of 391 nM. For the same compound, the Activity [5] was 76%, the Activity [6] was 92% and the GI50 (SK-MEL-2) was 1710 nM. For the same compound, the Activity [7] was 121%, the Activity [8] was 95% and the Activity (MCF7 [9]) was 0.17%. It also gave an Activity [10] of 136%, an Activity [11] of 77% and an Activity [12] of 93%. It also gave an Activity [13] of 83%, an Activity [14] of 90% and an Activity [15] of 80%. It also gave an Activity [16] of 100%, an Activity (MCF7 [17]) of 12.87% and an Activity [18] of 96%. The Activity (MCF7 [19]) was 59.53%, the GI50 [20] was 1900 nM and the Activity [21] was 114%. The Activity [22] was 110%, the Activity [23] was 104% and the Activity [24] was 88%. The GI50 (NCI-H322M) was 282 nM, the Activity [25] was 103% and the Activity (MCF7 [26]) was “Active”. For the same compound, the Activity [27] was 78%, the Activity [28] was 126% and the Activity [29] was 87%. The Activity [30] was 100%, the Activity [31] was 91% and the Activity [32] was 102%.
